Source: ChEMBL document CHEMBL3414477, “Synthesis, biological investigation and molecular docking study of N-malonyl-1,2-dihydroisoquinoline derivatives as brain specific and shelf-stable MAO inhibitors” (Eur J Med Chem, 2015)

How the values were obtained:
[1] = organism: Bos taurus; assay: Selectivity index, ratio of IC50 for bovine brain mitochondria MAO-B to IC50 for bovine brain mitochondria MAO-A
Procedure, shortened: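 Bovine brain mitochondria (6 mg/mL suspension) in 0.25 M phosphate buffer, pH 7.4, were used with 0.1 mM clorgyline or L-deprenyl to isolate MAO-A or MAO-B. Compounds at five concentrations in propylene glycol were preincubated for 20 min, then 2.5 mM kynuramine was added for 60 min at 37 °C. The reaction was stopped with perchloric acid, made alkaline with NaOH and read fluorimetrically in duplicate. IC50 was reported, and SI = MAO-B IC50 / MAO-A IC50.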

[2] = target: T1, Amine oxidase [flavin-containing] A (Bos taurus, UniProt P21398); assay: Inhibition of bovine brain mitochondria MAO-A by spectrofluorimetry
T1 sequence (P21398 whole entry): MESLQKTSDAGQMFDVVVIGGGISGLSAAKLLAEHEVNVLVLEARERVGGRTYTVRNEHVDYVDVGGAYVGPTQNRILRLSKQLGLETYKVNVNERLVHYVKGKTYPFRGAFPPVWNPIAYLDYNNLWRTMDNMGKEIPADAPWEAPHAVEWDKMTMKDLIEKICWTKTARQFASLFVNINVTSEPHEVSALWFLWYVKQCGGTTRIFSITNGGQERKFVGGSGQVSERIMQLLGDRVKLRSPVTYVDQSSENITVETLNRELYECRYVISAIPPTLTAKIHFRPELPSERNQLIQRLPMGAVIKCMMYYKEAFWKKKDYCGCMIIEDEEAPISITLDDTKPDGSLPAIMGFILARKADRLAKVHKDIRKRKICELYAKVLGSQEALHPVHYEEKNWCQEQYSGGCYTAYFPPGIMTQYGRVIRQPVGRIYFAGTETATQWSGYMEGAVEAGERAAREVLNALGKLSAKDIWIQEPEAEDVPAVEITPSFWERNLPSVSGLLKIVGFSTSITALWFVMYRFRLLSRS

[3] = target: T2, Amine oxidase [flavin-containing] B (Bos taurus, UniProt P56560); assay: Inhibition of bovine brain mitochondria MAO-B by spectrofluorimetry
T2 sequence (P56560 whole entry): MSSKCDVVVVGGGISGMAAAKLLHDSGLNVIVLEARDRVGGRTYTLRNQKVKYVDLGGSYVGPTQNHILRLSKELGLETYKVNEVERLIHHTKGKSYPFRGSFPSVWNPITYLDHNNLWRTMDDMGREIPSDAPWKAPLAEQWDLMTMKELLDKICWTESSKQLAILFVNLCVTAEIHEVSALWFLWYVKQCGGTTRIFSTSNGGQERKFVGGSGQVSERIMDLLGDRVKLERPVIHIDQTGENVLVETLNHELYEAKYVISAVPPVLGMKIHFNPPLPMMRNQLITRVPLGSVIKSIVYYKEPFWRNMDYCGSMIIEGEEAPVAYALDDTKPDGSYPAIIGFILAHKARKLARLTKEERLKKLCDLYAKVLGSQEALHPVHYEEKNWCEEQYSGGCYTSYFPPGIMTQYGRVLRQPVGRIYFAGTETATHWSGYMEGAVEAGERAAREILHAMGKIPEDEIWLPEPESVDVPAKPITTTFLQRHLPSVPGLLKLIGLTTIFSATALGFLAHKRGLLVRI

[4] = Chemical stability of the compound in 10% methanolic silver nitrate assessed as apparent pseudo first order rate constant of disappearance by reverse-phase HPLC analysis; assay type: physicochemical
Procedure, shortened: (§1)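 Reagents were 10% methanolic silver nitrate or 30% aqueous hydrogen peroxide. The compound and its metabolites were measured by a validated reverse-phase HPLC method. Pseudo first order disappearance was fitted by linear regression of ln peak area against time, and t1/2 was derived from the rate constant.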

[5] = Chemical stability of the compound in 30% aqueous hydrogen peroxide assessed as apparent pseudo first order rate constant of disappearance by reverse-phase HPLC analysis; assay type: physicochemical; conditions: buffer; procedure, shortened: as §1
[6] = Chemical stability of the compound in 10% methanolic silver nitrate assessed as half life by reverse-phase HPLC analysis; assay type: physicochemical; procedure, shortened: as §1
[7] = Chemical stability of the compound in 30% aqueous hydrogen peroxide assessed as half life by reverse-phase HPLC analysis; assay type: physicochemical; procedure, shortened: as §1
[8] = Shelf-life stability of the compound in phosphate buffer at pH 7.4 assessed as apparent pseudo first order rate constant of disappearance by reverse-phase HPLC analysis; assay type: physicochemical
Procedure, shortened: (§2)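 1 mL of freshly prepared 2 × 10^-4 M methanolic solution (stock) was added to 5 mL of 0.2 M phosphate buffer, pH 5.8 or 7.4, at about 37 °C. Tubes were kept in the dark for 3 days and sampled at 5, 180, 1880 and 2440 min for reverse-phase HPLC. The rate constant came from linear regression of ln peak area against time, and t1/2 was derived from it.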

[9] = Shelf-life stability of the compound in phosphate buffer at pH 5.8 assessed as apparent pseudo first order rate constant of disappearance by reverse-phase HPLC analysis; assay type: physicochemical; procedure, shortened: as §2
[10] = Shelf-life stability of the compound in phosphate buffer at pH 7.4 assessed as half life by reverse-phase HPLC analysis; assay type: physicochemical; procedure, shortened: as §2
[11] = Shelf-life stability of the compound in phosphate buffer at pH 5.8 assessed as half life by reverse-phase HPLC analysis; assay type: physicochemical; procedure, shortened: as §2
[12] = test system: Plasma; assay: Stability of the compound in 80% mouse plasma assessed as apparent pseudo first order rate constant of disappearance by reverse-phase HPLC analysis; assay type: ADME, cell-free
Procedure, shortened: (§3)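 Heparinized mouse blood was spun at 4000 rpm for 20 min, and the plasma was diluted to 80% with 0.2 M phosphate buffer, pH 7.4, then prewarmed at 37 °C. Methanolic compound solution (2 × 10^-4 M stock) was added and the mix held at 37 °C. Samples were taken at 5–240 min, quenched in ice-cold methanol, frozen, centrifuged and run on HPLC. Rate came from ln peak area versus time (n = 5), and t1/2 was derived.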

[13] = test system: Brain; assay: Stability of the compound in 20% rabbit brain homogenate assessed as apparent pseudo first order rate constant of disappearance by reverse-phase HPLC analysis; assay type: ADME, tissue-based, Oryctolagus cuniculus
Procedure, shortened: (§4)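 Rabbit brains were homogenized in 4 volumes of ice-cold isotonic 0.2 M phosphate buffer, pH 7.4, giving a 20% homogenate that was equilibrated at 37 °C. Methanolic compound solution (2 × 10^-4 M stock) was added and the mix held at 37 °C. Samples were taken at 5, 60, 120, 180 and 240 min, quenched in ice-cold methanol, frozen, centrifuged and run on HPLC. The pseudo first order rate came from ln peak area versus time (n = 5), and t1/2 was derived.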

[14] = Stability of the compound in 80% mouse plasma assessed as half life by reverse-phase HPLC analysis; assay type: ADME, cell-free; procedure, shortened: as §3
[15] = Stability of the compound in 20% rabbit brain homogenate assessed as half life by reverse-phase HPLC analysis; assay type: ADME, tissue-based, Oryctolagus cuniculus; procedure, shortened: as §4
[16] = test system: Blood; assay: Drug metabolism in Sprague-Dawley rat blood assessed as 2-(isoquinolinium-2-yl)-3-oxo-3-(phenethylamino)propanoate measured during first 15 mins at 20 mg/kg, iv; assay type: ADME, organism-based; set-up: dose 20 mg/kg, route intravenous; conditions: in vivo, 0.25 h
Procedure, shortened: (§5)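 Female Sprague Dawley rats (65–70 g, 3 per group) were anesthetized with urethane and given 20 mg/kg in DMSO (25 mg/mL) via the external jugular vein. At 5, 15, 30, 45, 60 and 75 min, eyeball blood was taken into acetonitrile. Brains were removed, washed, homogenized in water plus 5% DMSO/acetonitrile and centrifuged at 4000 rpm for 10 min. Supernatants were analysed by HPLC, with DMSO-injected controls.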

[17] = test system: Brain; assay: Drug metabolism in Sprague-Dawley rat brain assessed as 2-(isoquinolinium-2-yl)-3-oxo-3-(phenethylamino)propanoate at 20 mg/kg, iv; assay type: ADME, organism-based; set-up: dose 20 mg/kg, route intravenous; conditions: in vivo; procedure, shortened: as §5
[18] = test system: Brain; assay: Drug metabolism in Sprague-Dawley rat brain assessed as 2-(isoquinolin-2(1H)-yl)-3-oxo-3-(phenethylamino)propanoate at 20 mg/kg, iv; assay type: ADME, organism-based; set-up: dose 20 mg/kg, route intravenous; conditions: in vivo; procedure, shortened: as §5
[19] = test system: Brain; assay: Drug distribution in Sprague-Dawley rat brain measured per gram at 20 mg/kg, iv; assay type: ADME, organism-based; set-up: dose 20 mg/kg, route intravenous; conditions: in vivo; procedure, shortened: as §5

Q: Which Selectivity Index [1] does the source give for `CCOC(=O)C(C(=O)NCCc1ccccc1)[n+]1ccc2ccccc2c1` (stereo unspecified) here?
A: 12400

Q: And the IC50 [2]?
A: 0.0062 µM

Q: And the IC50 [3]?
A: 77 µM

Q: Which K [4] does the source give for `CCOC(=O)C(C(=O)NCCc1ccccc1)N1C=Cc2ccccc2C1` (stereo unspecified) here?
A: 0.0217 min⁻¹

Q: And the K [5]?
A: 0.0181 min⁻¹

Q: What about the half-life [6] of the same molecule?
A: 0.532 h

Q: What about the half-life [7] of the same molecule?
A: 0.637 h

Q: What about the K [8] of the same molecule?
A: 0.00114 min⁻¹

Q: And the K [9]?
A: 0.000561 min⁻¹

Q: And the half-life [10]?
A: 10.1 h

Q: And the half-life [11]?
A: 20.6 h

Q: And the K [12]?
A: 6.81 ×10⁻³ /min

Q: What about the K [13] of the same molecule?
A: 3.82 ×10⁻³ /min

Q: What about the half-life [14] of the same molecule?
A: 1.7 h

Q: What about the half-life [15] of the same molecule?
A: 3.02 h

Q: What about the Drug metabolism [16] of the same molecule?
A: metabolite_detected

Q: What about the Drug metabolism [17] of the same molecule?
A: metabolite_detected

Q: What about the Drug metabolism [18] of the same molecule?
A: metabolite_detected

Q: And the Drug uptake [19]?
A: 145.1 µg/g

Q: For `CCOC(=O)C(C(=O)N/N=C/c1ccc(Cl)cc1)[n+]1ccc2ccccc2c1` (stereo unspecified), which Selectivity Index [1] is on record?
A: 5400

Q: And the IC50 [2]?
A: 0.066 µM

Q: And the IC50 [3]?
A: 360 µM

Q: Which results are given for `N/N=C/c1ccc([N+](=O)[O-])cc1`?
A: Selectivity Index [1]: 9500; IC50 [2]: 0.049 µM; IC50 [3]: 380 µM

Q: With `N/N=C/c1ccc(Cl)cc1` as the molecule, how does the Selectivity Index [1] read?
A: 1.89e+06

Q: What about the IC50 [2] of the same molecule?
A: 0.0039 µM

Q: What about the IC50 [3] of the same molecule?
A: 7400 µM

Q: Which Selectivity Index [1] does the source give for `CCOC(=O)C(C(=O)N/N=C/c1ccc([N+](=O)[O-])cc1)[n+]1ccc2ccccc2c1` (stereo unspecified) here?
A: 1.94e+06

Q: What about the IC50 [2] of the same molecule?
A: 0.0038 µM

Q: And the IC50 [3]?
A: 7400 µM
